High-throughput results deposited in PubChem by Sanford-Burnham Center for Chemical Genomics.
Shown are actives, neighbours in structure and some others; about 1.9% of the full set was active somewhere.
SUMO1-SIM PPI – SUMO1-SIM interaction modulation | SUMO1 binding to a labelled peptide, TR-FRET, 1 h | 360,000 compounds, 0.33% hits | inhibition, % at 20 µM | P63165; in the data active means inhibition above about 37%
Target sequence (P63165 whole entry, looked up): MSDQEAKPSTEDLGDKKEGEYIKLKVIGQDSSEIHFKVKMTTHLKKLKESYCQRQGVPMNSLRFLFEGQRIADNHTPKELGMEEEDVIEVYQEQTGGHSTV
STEP inh – STEP (human) phosphatase inhibition; P54829; recombinant STEP, OMFP fluorogenic substrate, fluorescence; inhibition, % at 20 µM; 360,000 compounds, 0.25% hits; AID 588621;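 active means inhibition at 20 µM, scaled per plate between control wells, above about 37%, limit read from the data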;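 further: 0% = DMSO with enzyme and substrate and 100% = substrate only without enzyme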
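Material: STEP (striatal-enriched tyrosine phosphatase) enzyme, cell-free; Compound dosing: 20 µM single dose in 1% DMSO; Technique: fluorescence read at 480 nm ex / 540 nm em; Times: reaction 20 min, ambient temperature; Medium: 50 mM Bis-Tris pH 6.0 with 2.5 mM DTT and 0.005% Tween 20; Also added: OMFP at 25 µM.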
SUMO HTRF inh – inhibitors of human SUMOylation (UBC9). P63279. HTRF SUMOylation assay, SAE1/SAE2 + UBC9, in vitro. inhibition, % at 35 µM. 290,000 compounds, 0.36% hits. AID 2006; in the data active means inhibition above about 50%, passing the limit was not always enough
Target sequence (P63279 whole entry, looked up): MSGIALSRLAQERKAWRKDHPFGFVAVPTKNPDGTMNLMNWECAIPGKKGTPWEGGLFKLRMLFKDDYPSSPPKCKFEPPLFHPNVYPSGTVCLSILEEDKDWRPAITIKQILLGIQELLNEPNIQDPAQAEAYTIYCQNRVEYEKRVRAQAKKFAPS
DNMT1 block – blocks human DNA methyltransferase DNMT1; AID 588458; DNMT1 molecular beacon, Hinp1I cleavage, fluorescence; inhibition (reported as % activation of signal), % at 10 µM; 360,000 compounds, 0.83% hits; in the data active means inhibition above about 50%
Scp1 inh – blocks human Scp-1 phosphatase activity; Q9GZU7; Recombinant Scp1, phosphopeptide, malachite green phosphate absorbance; inhibition, % at 20 µM; 340,000 compounds, 0.88% hits;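 active means inhibition above about 50% at 20 µM, limit read from the data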;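 further: plate controls were DMSO wells with enzyme for no effect and wells lacking enzyme for full effect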
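System: truncated SCP-1 phosphatase (76-261aa); medium: Tris acetate buffer pH 5.5 with MgCl2 and Tween-20; incubation: 45 min room-temperature reaction, 5 min colour, 30 min stabiliser; compound: single 20 µM dose, 1% DMSO; reagent: Phosphorylated 17-residue peptide substrate; read-out: % inhibition at 20 µM; technique: colorimetric free-phosphate detection, absorbance 630 nm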
LMPTP block – LMPTP (human) inhibition. P24666. recombinant LMPTP-A, OMFP fluorogenic substrate, fluorescence intensity. inhibition, % at 20 µM. 360,000 compounds, 0.22% hits;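 active means compounds that cut the enzyme signal by at least half of the control window in the single-dose screen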;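 further: plate controls were DMSO wells with enzyme plus substrate for no effect and substrate without enzyme for full effect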
Target sequence (P24666 whole entry, looked up): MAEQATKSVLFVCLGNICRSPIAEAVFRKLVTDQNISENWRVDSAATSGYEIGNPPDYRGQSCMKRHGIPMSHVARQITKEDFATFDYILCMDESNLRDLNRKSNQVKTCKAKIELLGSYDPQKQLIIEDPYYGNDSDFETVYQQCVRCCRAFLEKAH
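material = LMPTP-A | quantity = 0.625 nM enzyme | reagent = OMFP substrate, 400 µM final | buffer or medium = Bis-Tris pH 6.0, DTT, detergent | detection = endpoint fluorescence intensity from OMFP dephosphorylation | dosing = single 20 µM dose | read-out basis = % inhibition relative to no-enzyme and uninhibited control wells | control set = no-enzyme and uninhibited controls | timing = 50 min at room temperature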
* marks the source's active call; other numbers are inactive results; i = inactive; · = not tested or not shown.

SMILES	SUMO1-SIM PPI	STEP inh	SUMO HTRF inh	DNMT1 block	Scp1 inh	LMPTP block
CCCCCCn1nc(C(=O)Nc2nc3c(s2)CCCC3)c2ccccc2c1=O	1.2	-1.3	4.0	4.8	3.8	1.9
COc1ccc2[nH]c(O)c(N=NC(=O)c3ccc(NS(=O)(=O)c4cccs4)cc3)c2c1	10.5	3.3	·	22.8	23.9	5.0
COc1ccc2oc(=O)cc(-c3cc4cccc(OC)c4o3)c2c1	1.4	1.1	8.7	0.7	-5.2	0.0
Cc1ccc(Nc2nc(N)nc(CSC(=S)N3CCOCC3)n2)c(C)c1	2.1	0.2	8.6	1.9	5.5	-1.2
Oc1cccc(Nc2c3ccccc3nc3ccccc23)c1	-22.7	1.3	2.2	42.5	5.2	11.1
CN(C)CCCNS(=O)(=O)c1ccc(N2CCC(c3ccc(Cl)cc3)=N2)cc1	·	·	65.2*	·	·	·
CCc1c(C)nc2c(C#N)c(C)[nH]n2c1=O	54.0*	-2.2	25.1	4.9	-3.3	-0.4
O=C(COC(=O)c1ccc([N+](=O)[O-])s1)NC(c1ccccc1)c1ccccc1	59.1*	-1.0	5.4	28.4	1.7	-0.6
COc1ccc(NC(=O)Nc2cc3oc4ccccc4c3cc2OC)cc1	58.6*	-4.9	-6.8	2.8	-7.6	1.2
CCN1/C(=C/C=C/c2oc3ccc(-c4ccccc4)cc3[n+]2CC)Oc2ccc(-c3ccccc3)cc21	57.0*	i	32.6	148.6*	18.2	13.7
O=C(NCCN1CCOCC1)C1CCN(S(=O)(=O)N2CCCCC2)CC1	64.4*	-0.1	28.4	1.4	0.5	0.2
Cc1nc2ccccc2c2oc(C(=O)N3CCN(c4ccc([N+](=O)[O-])cc4)CC3)cc12	50.4*	0.0	-20.5	1.4	3.4	4.8
COc1cc(/C=C2/C(=O)NN(c3cccc(C)c3)C2=O)ccc1OC(=O)c1ccco1	10.3	13.1	2.9	7.2	14.7	9.5
Cc1nc2c(nc1C)C(=O)c1ccccc1C2=O	-38.2	-1.1	·	-8.0	2.2	-0.3
Nc1nn2cc(-c3ccc(Br)cc3)nc2c2ccccc12	64.6*	-4.4	5.6	-3.5	0.2	3.2
COCCN(C(=O)COC(=O)CCC(=O)c1cccs1)c1c(N)n(Cc2ccccc2)c(=O)[nH]c1=O	0.3	-2.9	·	0.9	-2.0	0.5
COc1ccccc1NC(=O)c1sc2ncn(CC(=O)Nc3ccccc3)c(=O)c2c1C	1.2	2.3	51.2*	9.6	14.7	5.5
CC(=O)NC1(C(F)(F)F)NC(=O)N(CCc2ccccc2)C1=O (stereo not drawn)	43.6*	-1.8	-0.3	-3.2	-11.0	-2.0
COc1c(Cl)cc(Cl)cc1/C=N/NC(=O)c1nnn(-c2nonc2N)c1CN1CCC(C)CC1	-1.0	0.7	5.3	8.8	0.8	1.3
Cc1ccc(S(=O)(=O)N2C[C@]3(O)C[C@@H]4C(=O)N(c5ccccc5)C(=O)[C@@H]4C[C@]3(OC(=O)Nc3cccs3)C2)cc1	3.5	1.0	·	-2.5	·	0.9
CCCCN(C)C(=O)C1CCCN(S(=O)(=O)c2ccc3c(c2)CC(C)N3C(=O)C2CC2)C1 (stereo not drawn)	0.5	-3.5	6.7	0.5	-5.2	-0.9
Cc1cn(-c2cc(NC(=O)c3ccc(C)c(NC(=O)c4cccc(-c5cn[nH]c(=O)c5)c4)c3)cc(C(F)(F)F)c2)cn1	73.3*	1.8	-13.1	4.5	5.4	-1.3
COc1ccccc1CN1CCC(n2nccc2NC(=O)CCc2ccccc2)CC1	-6.0	-2.5	2.8	-1.0	-11.2	1.3
Cn1c(=O)c2c(nc(SCc3cccnc3)n2Cc2ccccc2)n(C)c1=O	2.4	2.2	-3.0	2.9	-3.0	0.7
COc1ccc(Cl)cc1/C=N/NC(=O)c1c(-c2ccccc2)noc1C	53.4*	-2.1	-5.4	-0.6	-2.0	0.9
O=C(CCN1C(=O)/C(=C\c2ccccc2F)SC1=S)N1CCCCC1	-22.1	4.0	19.9	1.1	-7.6	1.2
Cc1cc(=O)oc2cc(NC(=S)NCc3ccccn3)ccc12	-4.8	-1.5	16.1	-2.5	-6.1	0.2
Cc1ccc(Nc2ccc(C(=O)NC3CCCCC3)cn2)cc1	-0.9	-0.7	1.1	0.9	-10.7	0.3
COc1ccc(OCC(=O)Nc2ccc(N3CCCCC3)cc2)cc1	2.4	-2.2	16.4	-7.2	-6.6	1.2
